The values below come from ChEMBL document CHEMBL2146438, “Radiolabeled cyclosaligenyl monophosphates of 5-iodo-2'-deoxyuridine, 5-iodo-3'-fluoro-2',3'-dideoxyuridine, and 3'-fluorothymidine for molecular radiotherapy of cancer: synthesis and biological evaluation” (J Med Chem, 2012).

As a reminder, the IC50 is the point on the concentration scale where inhibition reaches its midpoint.

In series [1] the target is Cholinesterase (Homo sapiens, UniProt P06276). The experiment in a line: Inhibition of human BChE after 30 mins by microplate reader method.
Cholinesterase, sequence (P06276 whole entry): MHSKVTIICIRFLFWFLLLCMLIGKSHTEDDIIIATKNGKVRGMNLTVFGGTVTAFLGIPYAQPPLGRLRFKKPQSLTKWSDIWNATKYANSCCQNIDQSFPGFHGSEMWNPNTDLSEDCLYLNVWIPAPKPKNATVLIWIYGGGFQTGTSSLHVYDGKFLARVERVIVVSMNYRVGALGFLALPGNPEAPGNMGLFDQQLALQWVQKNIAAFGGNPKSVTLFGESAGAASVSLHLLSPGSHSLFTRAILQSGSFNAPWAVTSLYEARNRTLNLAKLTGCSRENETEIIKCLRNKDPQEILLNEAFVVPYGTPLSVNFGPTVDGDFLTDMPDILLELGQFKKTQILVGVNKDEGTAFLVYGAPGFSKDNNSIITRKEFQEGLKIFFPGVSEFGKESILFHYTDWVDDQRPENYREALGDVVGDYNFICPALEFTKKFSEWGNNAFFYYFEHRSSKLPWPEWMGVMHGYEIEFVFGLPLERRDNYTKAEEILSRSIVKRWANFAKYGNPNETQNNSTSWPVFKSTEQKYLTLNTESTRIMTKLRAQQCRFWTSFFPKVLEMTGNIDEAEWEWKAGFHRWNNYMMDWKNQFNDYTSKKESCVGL
Series [2] can be described thus: Half life of the compound in phosphate buffer at pH 7.3. In kind it is physicochemical.
Series [3] can be described thus: Chemical stability of the compound in phosphate buffer at pH 7.3. In kind it is physicochemical.
Series [4] in a line: Cellular uptake in human OVCAR3 cell nucleus assessed as per 10^3 cells after 1 hr by gamma counting. The note with it: ovcar-3, 1 h. In kind it is ADME, cell-based. The procedure, abridged:
(§1)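 OVCAR-3 cells incubated 1 h with 55.5 (0.04) kBq/mL 125I-labelled agent (diastereomer mixtures or resolved slow isomers); fractionated either immediately or after 24 h further growth in fresh nonradioactive medium; 125I in cytoplasm and nucleus counted as cpm/10^3 cells with std dev.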

A short description of series [5]: Cellular uptake in human OVCAR3 cell cytoplasm assessed as per 10^3 cells after 1 hr by gamma counting. Particulars: ovcar-3, 1 h; call rule not given here. It is filed as ADME, cell-based. The method in brief: as §1
Series [6] can be described thus: Cellular uptake in human OVCAR3 cell nucleus assessed as per 10^3 cells after 24 hrs by gamma counting. It is filed as ADME, cell-based. The note with it: ovcar-3, 24 h. The procedure, abridged:
as §1

The nature of series [7]: Cellular uptake in human OVCAR3 cell cytoplasm assessed as per 10^3 cells after 24 hrs by gamma counting. It is filed as ADME, cell-based. Particulars: ovcar-3, 24 h. The method in brief:
as §1

A short description of series [8]: Cellular uptake in human OVCAR3 cytoplasm at 55.5 kBq/mL incubated for 1 hr followed by compound wash out measured after 24 hrs by gamma counting. It is filed as ADME, cell-based. Particulars: ovcar-3, 1 h. The method in brief:
as §1

Consider `Cc1cccc2c1OP(=O)(OC[C@H]1O[C@@H](n3cc(I)c(=O)[nH]c3=O)C[C@@H]1O)OC2` (stereo in doubt; form 2), for which the IC50 in series [1] was found to be 0.0612 µM.

With `CC(C)(C)c1cc(C(C)(C)C)c2c(c1F)COP(=O)(OC[C@H]1O[C@@H](n3cc(I)c(=O)[nH]c3=O)C[C@@H]1F)O2` (stereo in doubt; form 1), the t1/2 in series [2] came out at 39.6 h. In series [1], this compound yielded a half-inhibitory concentration (IC50) of 0.549 µM. The compound further gave a K in series [3] of 2.92 ×10⁻⁴ /min.

In series [1], `CC(C)(C)c1cc(C(C)(C)C)c2c(c1F)COP(=O)(OC[C@H]1O[C@@H](n3cc(I)c(=O)[nH]c3=O)C[C@@H]1O)O2` (stereo in doubt; form 3) gave an IC50 of 1.14 µM.

For `O=c1[nH]c(=O)n([C@H]2C[C@H](OP3(=O)OCc4ccccc4O3)[C@@H](CO)O2)cc1[125I]` (stereo partly drawn), the Drug uptake in series [4] came out at 2.1 cpm; in series [5], 7.2 cpm; in series [6], 30.2 cpm; in series [7], 2.7 cpm.

Regarding `CC(C)(C)c1cc(C(C)(C)C)c2c(c1F)COP(=O)(OC[C@H]1O[C@@H](n3cc(I)c(=O)[nH]c3=O)C[C@@H]1F)O2` (stereo in doubt; form 2), the t1/2 in series [2] turned out to be 52 h. In addition, in series [1], the IC50 is 0.0198 µM. The same compound gave a K in series [3] of 2.22 ×10⁻⁴ /min.

Compound `Cc1cccc2c1OP(=O)(O[C@H]1C[C@H](n3cc(I)c(=O)[nH]c3=O)O[C@@H]1CO)OC2` (stereo in doubt; form 1) came in with a t1/2 in series [2] of 12.2 h. For the same compound, the K in series [3] amounted to 9.46 ×10⁻⁴ /min.

For the compound `O=c1[nH]c(=O)n([C@H]2C[C@H](OP3(=O)OCc4ccccc4O3)[C@@H](COP3(=O)OCc4ccccc4O3)O2)cc1[125I]` (stereo partly drawn), the Drug uptake in series [4] amounted to 6.4 cpm; in series [5] it was 97.6 cpm; in series [6], 18.1 cpm; in series [7] it was 37.3 cpm.

Turning to `Cc1cn([C@H]2C[C@H](O)[C@@H](COP3(=O)OCc4c(F)c(C(C)(C)C)cc(C(C)(C)C)c4O3)O2)c(=O)[nH]c1=O` (stereo in doubt; form 1), in series [1], the IC50 worked out at 23.6 µM.

On to `O=c1[nH]c(=O)n([C@H]2C[C@H](OP3(=O)OCc4ccccc4O3)[C@@H](CO)O2)cc1I` (stereo in doubt; form 2), for which the t1/2 in series [2] amounted to 7.1 h. Further, the K in series [3] is recorded as 1.64 ×10⁻³ /min.

The compound `O=c1[nH]c(=O)n([C@H]2C[C@H](O)[C@@H](COP3(=O)OCc4ccccc4O3)O2)cc1I` (stereo in doubt; form 1) displayed an IC50 in series [1] of 1.28 µM.

In the case of `Cc1cccc2c1OP(=O)(O[C@H]1C[C@H](n3cc(I)c(=O)[nH]c3=O)O[C@@H]1CO)OC2` (stereo in doubt; form 2), the t1/2 in series [2] came to 14.2 h. This compound showed a K in series [3] of 8.13 ×10⁻⁴ /min.

For the compound `Cc1cccc2c1OP(=O)(O[C@H]1C[C@H](n3cc([125I])c(=O)[nH]c3=O)O[C@@H]1CO)OC2` (stereo partly drawn), the Drug uptake is reported as 2 cpm in series [4], 6.2 cpm in series [5], 15.7 cpm in series [6] and 1.4 cpm in series [7].

The compound `CC(C)(C)c1cc(C(C)(C)C)c2c(c1F)COP(=O)(OC[C@H]1O[C@@H](n3cc(I)c(=O)[nH]c3=O)C[C@@H]1O)O2` (stereo in doubt; form 1) yielded a t1/2 in series [2] of 47.9 h. In series [3], this compound had a K of 2.41 ×10⁻⁴ /min.

Take `O=c1[nH]c(=O)n([C@H]2C[C@H](O)[C@@H](COP3(=O)OCc4ccccc4O3)O2)cc1I` (stereo in doubt; form 2): the IC50 in series [1] was determined as 0.0092 µM.

Regarding `O=c1[nH]c(=O)n([C@H]2C[C@H](O)[C@@H](COP3(=O)OCc4ccccc4O3)O2)cc1[125I]` (stereo in doubt; 6b), the Drug uptake in series [4] (1 h) was 5.7 cpm; in series [8] it was “Active”; in series [5] (1 h), 20.2 cpm; in series [6] (24 h), 39.4 cpm; in series [7] (24 h), 7.3 cpm.

`Cc1cccc2c1OP(=O)(OC[C@H]1O[C@@H](n3cc([125I])c(=O)[nH]c3=O)C[C@@H]1OP1(=O)OCc3cccc(C)c3O1)OC2` (stereo partly drawn): the Drug uptake was 6 cpm in series [4], 97.1 cpm in series [5], 24.5 cpm in series [6] and 13.4 cpm in series [7].

Regarding `Cc1cn([C@H]2C[C@H](O)[C@@H](COP3(=O)OCc4c(F)c(C(C)(C)C)cc(C(C)(C)C)c4O3)O2)c(=O)[nH]c1=O` (stereo in doubt; form 2), the IC50 in series [1] is 0.376 µM.

As to `CC(C)(C)c1cc(C(C)(C)C)c2c(c1F)COP(=O)(OC[C@H]1O[C@@H](n3cc([125I])c(=O)[nH]c3=O)C[C@@H]1F)O2` (stereo in doubt; form 2), the t1/2 in series [2] turned out to be 51.5 h. This compound yielded a K in series [3] of 2.24 ×10⁻⁴ /min.

`CC(C)(C)c1cc(C(C)(C)C)c2c(c1F)COP(=O)(O[C@H]1C[C@H](n3cc(I)c(=O)[nH]c3=O)O[C@@H]1CO)O2` (stereo in doubt; form 1) gave a t1/2 in series [2] of 15.1 h. In addition, the K in series [3] is given as 7.66 ×10⁻⁴ /min.

Turning to `O=c1[nH]c(=O)n([C@H]2C[C@H](OP3(=O)OCc4ccccc4O3)[C@@H](CO)O2)cc1I` (stereo in doubt; form 1), the t1/2 in series [2] came out at 5.3 h. In addition, in series [3], the K turned out to be 2.05 ×10⁻³ /min.

As to `CC(C)(C)c1cc(C(C)(C)C)c2c(c1F)COP(=O)(OC[C@H]1O[C@@H](n3cc(I)c(=O)[nH]c3=O)C[C@@H]1O)O2` (stereo in doubt; form 2), the t1/2 in series [2] is 61.5 h. Further, the IC50 in series [1] was 0.0501 µM. The compound further registered a K in series [3] of 1.88 ×10⁻⁴ /min.

Turning to `Cc1cn([C@H]2C[C@H](F)[C@@H](COP3(=O)OCc4c(F)c(C(C)(C)C)cc(C(C)(C)C)c4O3)O2)c(=O)[nH]c1=O` (stereo in doubt; form 1), 0.203 µM corresponded to half-maximal inhibition in series [1] (IC50).

In series [1], `Cc1cn([C@H]2C[C@H](F)[C@@H](COP3(=O)OCc4c(F)c(C(C)(C)C)cc(C(C)(C)C)c4O3)O2)c(=O)[nH]c1=O` (stereo in doubt; form 2) yielded an IC50 of 0.0426 µM.

Turning to `CC(C)(C)c1cc(C(C)(C)C)c2c(c1F)COP(=O)(OC[C@H]1O[C@@H](n3cc([125I])c(=O)[nH]c3=O)C[C@@H]1O)O2` (stereo in doubt; 8b), the Drug uptake in series [4] (1 h) is reported as 7.9 cpm; in series [8] it was > 230%; in series [5] (1 h) it was 88.3 cpm; in series [6] (24 h), 92.2 cpm; in series [7] (24 h), 3.2 cpm.

In the case of `CC(C)(C)c1cc(C(C)(C)C)c2c(c1F)COP(=O)(O[C@H]1C[C@H](n3cc([125I])c(=O)[nH]c3=O)O[C@@H]1CO)O2` (stereo partly drawn), the Drug uptake is 4.3 cpm in series [4], 62.5 cpm in series [5], 66.7 cpm in series [6] and 2.7 cpm in series [7].

With `Cc1cccc2c1OP(=O)(OC[C@H]1O[C@@H](n3cc([125I])c(=O)[nH]c3=O)C[C@@H]1O)OC2` (stereo in doubt; form 2), the Drug uptake in series [4] (1 h) was found to be 5.4 cpm; in series [5] (1 h), 13 cpm; in series [6] (24 h), 29.3 cpm; in series [7] (24 h), 1.8 cpm. Further, the t1/2 in series [2] came to 25 h. This compound showed a K in series [3] of 4.63 ×10⁻⁴ /min.

On to `Cc1cccc2c1OP(=O)(OC[C@H]1O[C@@H](n3cc(I)c(=O)[nH]c3=O)C[C@@H]1O)OC2` (stereo in doubt; form 1), for which, in series [1], the IC50 was > 7000 µM.
